Experimental data reported in PubChem BioAssay.
Activity calls are given as the source filed them.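 The calls were made as follows, unless noted: active = inhibition above 20% together with a positive visual image hit; inconclusive = visual image hit but inhibition not above 20%; inactive = no visual image hit.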

Key:
[1] = inhibitors of TNFa-induced NFkB p65 translocation, primary screen, imaging, HUVEC, MLSMR starter and 10KST1 sets (AID 438); details: HUVEC TNFa-induced p65 nuclear translocation; cell count: measured here: nuclei count (cytotoxicity indicator), at 2.08 µM; inhibition: at 2 µM, stronger effect = higher value, 0% TNFa-plus-vehicle, 100% no-TNFa wells;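 also: compound added about 3h40 before a 20 min TNFalpha stimulation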;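 as to inhibition: signal is the nuclear over cytoplasmic p65 intensity ratio per well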
[2] = inhibitors of E-selectin induction by TNFa, primary screen, imaging, HUVEC, immunofluorescence, MLSMR starter and 10KST1 sets (AID 487;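 active = visually confirmed hit in the image check and inhibition above 20%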;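 as to inhibition: signal is fraction of cell area covered by stained E-selectin grains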;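 as to nuclei count: 100% = median nuclei count of all wells on the same plate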); details: HUVEC TNFalpha-induced E-selectin immunofluorescence imaging, at 2 µM; inhibition: stronger effect = higher value; nuclei count: measured here: cell number, toxicity
[3] = DUSP6 inhibitors restoring Erk phosphorylation by chemical complementation, primary imaging in DUSP6-transfected HeLa (AID 609;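 active = compounds giving at least 50% inhibition in the cell-based MKP-3 phosphatase rescue imaging test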;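 as to inhibition: phospho-Erk level distribution per well compared with pooled transfected vehicle control wells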); details: HeLa MKP-3 transfected, phospho-Erk imaging KS statistic, at 10 µM, cells stimulated with TPA for 15 min
[4] = biological target: Dual specificity protein phosphatase 6 (Homo sapiens) (UniProt Q16828); experiment: as above; details: HeLa MKP-3 transfected, phospho-Erk imaging KS statistic; at 10 µM; stronger effect = higher value; cells stimulated with TPA for 15 min
[5] = biological target: Voltage-gated potassium channel subunit beta-2 (Rattus norvegicus) (UniProt P62483); experiment: KvBeta enzyme negative modulators, primary screen, biochemical, NADPH fluorescence (AID 622;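 active = fluorescence slope higher than the sample average by over 3 SD, cut at about -0.22 in these data, passing the limit was not always enough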;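 also: slope of raw intensity against log time taken from 70 to 1610 s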); details: recombinant KvBeta, 4-cyanobenzaldehyde reduction, at 10 µM, stronger effect = higher value
[6] = biological target: Voltage-gated potassium channel subunit beta-2 (Rattus norvegicus) (UniProt P62483); experiment: KvBeta positive modulators, primary screen, biochemical, NADPH fluorescence (AID 623;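 active = NADPH fluorescence slope more negative than the mean of all samples by about 3 SD, 99.7% confidence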;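 also: fluorescence intensity change per second fitted from 20 to 320 s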); details: Recombinant KvBeta, NADPH fluorescence decrease slope, 10 min; at 10 µM; stronger effect = lower value
[7] = biological target: Muscarinic acetylcholine receptor M4 (Homo sapiens) (UniProt P08173); experiment: compounds altering M4/GIRK thallium flux, either direction, primary screen, M4 allosteric agonist project, cell-based, HEK293 M4/GIRK, BTC-AM (AID 625;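 active = fluorescence slope after compound addition differing from the mean of all tested samples at 99.7% confidence, mostly higher but some lower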;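 also: thallium influx through GIRK channels coupled to M4 in HEK293 cells with BTC-AM dye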); details: at 10 µM, actives lie on both sides
How it was run: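 Material: HEK293 cells with M4 receptor and GIRK channels; Times: cells overnight at 37 °C, BTC-AM loading 1 h, reads 2 min total; Technique: kinetic BTC-AM fluorescence sampled at 1 Hz, 10 s pre-addition baseline; Read-out basis: slope over 15–24 s of trace normalized to starting intensity; Controls: carbachol positive, DMSO negative.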

[8] = inhibitors of larval lipid processing in zebrafish, primary screen, whole organism, PED6 fluorescence, gall bladder and intestine (AID 686;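 active = a full or partial loss of lipid-probe fluorescence in the fish gall bladder, intestine or both, judged by eye; inactive = no fluorescence loss, or compound toxic to the fish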;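 also: larvae 5 to 7 days old with five fish per well; signal comes from phospholipase A2 cleavage of quenched PED6 carried via bile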); details: Zebrafish larvae PED6 lipid processing, fluorescence scoring; screened at 20 µM (by protocol)
How it was run: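 Incubation: overnight exposure of larvae to compound plus PED6 / Test system: live zebrafish larvae aged 5-7 days, whole organism / Amount: 5 larvae per well / Read-out basis: visual per-well fluorescence inhibition score / Signal: visual fluorescence microscopy scoring of gall bladder, gut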

[9] = inhibitors of Chlamydomonas gravitaxis, primary screen, whole organism, Chlamydomonas reinhardtii, WT vs cilia-less mutant, absorbance, 96-well (AID 463189;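 active = inhibition at or above 50% relative to wild type and mutant plate controls; inactive = inhibition below 50%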;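 also: 0% = wild type cc124 cells in DMSO and 100% = ciliumless bld1 mutant cells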); details: OD600 absorbance, 2 days, at 10 µM, stronger effect = higher value
[10] = measured here: cell density z-score
[11] = measured here: nuclear c-Myc green intensity z-score
[12] = measured here: nuclear pErk red intensity z-score, stronger effect = higher value

Sequence of Dual specificity protein phosphatase 6 (Homo sapiens) (Q16828 whole entry, looked up): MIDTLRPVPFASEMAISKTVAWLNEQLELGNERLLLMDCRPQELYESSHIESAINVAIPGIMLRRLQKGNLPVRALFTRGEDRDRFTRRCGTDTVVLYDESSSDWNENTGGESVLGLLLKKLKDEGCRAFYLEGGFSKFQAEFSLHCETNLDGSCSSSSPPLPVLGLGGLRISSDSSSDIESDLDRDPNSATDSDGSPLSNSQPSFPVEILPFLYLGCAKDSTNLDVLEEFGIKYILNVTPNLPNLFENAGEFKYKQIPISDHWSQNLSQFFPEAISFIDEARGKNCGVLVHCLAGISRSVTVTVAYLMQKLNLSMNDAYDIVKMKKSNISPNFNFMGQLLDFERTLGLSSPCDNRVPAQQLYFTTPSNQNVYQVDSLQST
Sequence of Voltage-gated potassium channel subunit beta-2 (Rattus norvegicus) (P62483 whole entry, looked up): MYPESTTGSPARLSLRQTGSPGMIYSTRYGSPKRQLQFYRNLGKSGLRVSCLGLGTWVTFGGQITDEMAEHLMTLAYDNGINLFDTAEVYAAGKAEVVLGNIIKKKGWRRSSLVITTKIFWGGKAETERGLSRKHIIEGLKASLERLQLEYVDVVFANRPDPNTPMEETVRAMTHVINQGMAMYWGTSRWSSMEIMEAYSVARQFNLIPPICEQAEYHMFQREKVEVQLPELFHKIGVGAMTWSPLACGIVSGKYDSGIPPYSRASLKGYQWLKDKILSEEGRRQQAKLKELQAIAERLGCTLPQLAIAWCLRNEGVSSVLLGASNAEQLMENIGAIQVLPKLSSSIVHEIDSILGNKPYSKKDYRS
Sequence of Muscarinic acetylcholine receptor M4 (Homo sapiens) (P08173 whole entry, looked up): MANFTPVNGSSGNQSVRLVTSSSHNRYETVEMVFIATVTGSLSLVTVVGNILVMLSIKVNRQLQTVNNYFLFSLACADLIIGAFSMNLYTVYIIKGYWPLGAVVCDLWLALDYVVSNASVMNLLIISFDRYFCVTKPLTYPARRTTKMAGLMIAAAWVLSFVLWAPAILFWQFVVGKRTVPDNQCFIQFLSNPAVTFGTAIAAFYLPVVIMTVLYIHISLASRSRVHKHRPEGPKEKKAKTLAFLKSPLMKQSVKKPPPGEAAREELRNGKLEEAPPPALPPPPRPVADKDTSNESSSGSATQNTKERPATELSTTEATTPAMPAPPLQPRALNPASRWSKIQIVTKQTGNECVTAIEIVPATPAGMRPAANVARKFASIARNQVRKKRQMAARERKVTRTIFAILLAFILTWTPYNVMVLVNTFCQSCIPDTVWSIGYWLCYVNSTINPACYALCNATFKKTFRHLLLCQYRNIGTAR

SMILES | cell count [1] | inhibition [1] | inhibition [2] | nuclei count [2] | z-score [3, 10] | z-score [3, 11] | z-score [3, 12] | inhibition [4] | fluorescence slope [5] | NADPH fluorescence slope [6] | fluorescence slope [7] | outcome [8] | inhibition [9]
COc1ccc2[nH]c(C)c(C(=O)CN3CCOCC3)c2c1 | 640 | 7.2% (inactive) | -85.7% (inactive) | 184% | -1.08 | 1.22 | 0.499 | -1.98% (inactive) | -0.466 (inactive) | -6.6e-05 (inactive) | 0.00952 (inactive) | inactive | 13.2% (inactive)
Cc1cc(C)c(C#N)c(OCC(=O)c2ccccc2)n1 | 450 | -5.3% (inactive) | -69% (inactive) | 156% | -0.815 | 1.05 | 0.134 | -3.95% (inactive) | -0.405 (inactive) | -3.4e-05 (inactive) | 0.00481 (inactive) | inactive | -6.74% (inactive)
COc1ccc(N2CC(=O)N(c3ccc(OC)c(OC)c3)CC2=O)cc1OC | 400 | -5.7% (inactive) | -94.2% (inactive) | 142% | -0.173 | -2.28 | 1.66 | 3.42% (inactive) | -0.477 (inactive) | -5.2e-05 (inactive) | 0.00438 (inactive) | inactive | 18.5% (inactive)
N#C/C(=C\c1c(N2CCC(C(N)=O)CC2)nc2ccccn2c1=O)S(=O)(=O)c1ccccc1 | 444 | -3.7% (inactive) | -112% (inactive) | 144% | 1.56 | -0.902 | -1.07 | 12.7% (inactive) | -0.423 (inactive) | -2.9e-05 (inactive) | 0.00437 (inactive) | inactive | 4.15% (inactive)
CC(NC(=O)OCc1ccccc1)C(=O)OCN1C(=O)c2ccccc2C1=O (stereo not drawn) | 519 | -9.1% (inactive) | -64.3% (inactive) | 130% | 0.544 | -1.4 | 0.638 | -3.97% (inactive) | -0.391 (inactive) | -4.8e-06 (inactive) | 0.00711 (inactive) | inactive | 28% (inactive)
O=C1NCC(COCC2CC=CCC2)O1 (stereo not drawn) | 574 | -4% (inactive) | 50.9% (inactive) | 136% | 0.151 | -0.463 | -0.815 | 19.4% (inactive) | -0.408 (inactive) | -2.8e-05 (inactive) | 0.0053 (inactive) | inactive | 41.8% (inactive)
CN(CCOC(=O)c1ccc2c(c1)OCCO2)Cc1ccccc1 | 661 | -16.5% (inactive) | -9.5% (inactive) | 184% | 0.691 | -0.671 | 1.4 | 5.35% (inactive) | -0.472 (inactive) | -0.000111 (inactive) | 0.00763 (inactive) | inactive | 69.7% (active)
C/C(=N\O)C(=O)NCCCn1ccnc1 | 636 | -10.8% (inactive) | 26.6% (inactive) | 94.5% | -0.252 | 0.0271 | 0.47 | -0.233% (inactive) | -0.478 (inactive) | -0.000143 (inactive) | 0.00635 (inactive) | inactive | -9.7% (inactive)
Cn1c(N2CCN(c3ccccn3)CC2)nc2c1c(=O)n(Cc1ccc(Cl)cc1)c(=O)n2C | 678 | 5.8% (inactive) | -153% (inactive) | 180% | -0.409 | -1.46 | -0.591 | 27.8% (inactive) | -0.498 (inactive) | -2.6e-05 (inactive) | 0.00592 (inactive) | inactive | 24.6% (inactive)
CCn1c(SCC(=O)Nc2ccccc2C(=O)OC)nnc1-c1ccc(N)cc1 | 653 | 2.4% (inactive) | 7.2% (inactive) | 176% | 0.614 | 0.0177 | -0.913 | 22.1% (inactive) | -0.46 (inactive) | -4.1e-05 (inactive) | 0.00557 (inactive) | inactive | 19.8% (inactive)
COc1cc(/C=N/n2nnnc2N)ccc1O | 594 | -13% (inactive) | -19.6% (inactive) | 150% | 0.109 | -0.705 | -0.571 | 17.7% (inactive) | -0.448 (inactive) | -0.000221 (inactive) | 0.00627 (inactive) | inactive | 14% (inactive)
COC(=O)C(NC(=O)c1ccccc1)(Nc1nccs1)C(F)(F)F (stereo not drawn) | 677 | -5.5% (inactive) | -7.4% (inactive) | 159% | 1.36 | -0.846 | 0.224 | 22.1% (inactive) | -0.474 (inactive) | -2.6e-05 (inactive) | 0.00463 (inactive) | inactive | -5.27% (inactive)
CC1(C(=O)CSc2n[nH]c(-c3ccccc3Cl)n2)CCC(=O)O1 (stereo not drawn) | 640 | -3.4% (inactive) | -44.5% (inactive) | 144% | 1.47 | -0.819 | -0.432 | -2.47% (inactive) | -0.482 (inactive) | -7.8e-05 (inactive) | 0.0054 (inactive) | inactive | 3.93% (inactive)
CSc1nc(N)nc(SCC(=O)C23CC4CC(CC(C4)C2)C3)c1C#N | 491 | 2.8% (inactive) | -70.2% (inactive) | 94.4% | -0.797 | 0.314 | -0.79 | 15.9% (inactive) | -0.334 (inactive) | -1.7e-05 (inactive) | 0.00876 (inactive) | inactive | 35.9% (inactive)
C=CCN=C(NC#N)SCCc1ccccc1 | 587 | -16.1% (inactive) | 49.5% (inactive) | 161% | -0.943 | 1.91 | -0.167 | -5.62% (inactive) | -0.498 (inactive) | -6.6e-05 (inactive) | 0.00676 (inactive) | inactive | -0.302% (inactive)
CCCNC1=C(C)C(=O)CC1 | 602 | -0.5% (inactive) | -37.1% (inactive) | 120% | -1.42 | 0.756 | 1.36 | -0.233% (inactive) | -0.481 (inactive) | -4.1e-05 (inactive) | 0.00471 (inactive) | inactive | 3.26% (inactive)
COc1ccc(Nc2nnc(C)c3ccccc23)cc1C(N)=O | 616 | -2.5% (inactive) | -91.7% (inactive) | 152% | -0.473 | 0.976 | -0.605 | 3.49% (inactive) | -0.459 (inactive) | -0.000141 (inactive) | 0.00456 (inactive) | inactive | -4.27% (inactive)
Cn1c(NCC(O)c2ccccc2)nc2c1c(=O)n(Cc1ccc(Cl)cc1)c(=O)n2C (stereo not drawn) | 676 | 8.4% (inactive) | -18% (inactive) | 103% | -0.206 | 0.674 | -0.257 | -9.53% (inactive) | -0.423 (inactive) | -4.1e-05 (inactive) | 0.00426 (inactive) | inactive | 8.04% (inactive)
Cc1cc(N2C(=O)C(=O)/C(=C(/O)c3ccccc3)C2c2cccs2)no1 (stereo not drawn) | 668 | 0.1% (inactive) | -91.9% (inactive) | 165% | 0.267 | -0.396 | -0.163 | 6.04% (inactive) | -0.486 (inactive) | -1.4e-05 (inactive) | 0.00578 (inactive) | inactive | 24.8% (inactive)
CCn1c(SCC(=O)NC2CCCCC2C)nnc1-c1ccc(OC)cc1 (stereo not drawn) | 430 | -4.4% (inactive) | -37.9% (inactive) | 149% | -0.0183 | 0.142 | 0.845 | 7.73% (inactive) | -0.45 (inactive) | -0.000123 (inactive) | 0.00502 (inactive) | inactive | -4.06% (inactive)
CC(C)(C)C1=Nn2c(nnc2C2CCCCC2)SC1 | 802 | -5.9% (inactive) | -150% (inactive) | 189% | 0.781 | 1.46 | 0.611 | 2.46% (inactive) | -0.452 (inactive) | -7.5e-05 (inactive) | 0.00451 (inactive) | inactive | 3.81% (inactive)
